In ChEMBL document CHEMBL1141319, “Cinnamic ester derivatives from Oxalis pes-caprae (Bermuda buttercup)” (2007):
Calls of active or inactive are those of the source. The calls are words filed in the database; no cut-off is given here.

Columns and labels:
[1] = system: Lactuca sativa; test: Phytotoxicity against Lactuca sativa assessed as inhibition of seed germination relative to control; type: functional; set-up: concentration or dose not given beside the values
Summary of the method: (§1)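 Lettuce seeds (cv. Napoli V.F.), selected for uniformity, 25 per 50 mm dish on filter paper with 5 mL test solution in 10 mM MES pH 6. Tested at 10^-4 M, diluted to 10-5–10-7 M. Dishes sealed and kept at 25 °C in the dark, with germination counted daily for 5 days. Seedlings frozen at -20 °C before measuring. Four replicates with parallel controls; results given as % difference from control, Student's t test.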

[2] = system: Lactuca sativa; test: Phytotoxicity against Lactuca sativa assessed as inhibition of root length at 0.1 mM relative to control; type: functional; set-up: scale not given: the % may be the effect or the level left; summary of the method: as §1
[3] = system: Lactuca sativa; test: Phytotoxicity against Lactuca sativa assessed as inhibition of shoot length at 100 uM relative to control; type: functional; set-up: scale not given: the % may be the effect or the level left; summary of the method: as §1
[4] = system: Lactuca sativa; test: Phytotoxicity against Lactuca sativa assessed as inhibition of root length upto 0.1 uM relative to control; type: functional, organism-based; summary of the method: as §1
[5] = system: Lactuca sativa; test: Phytotoxicity against Lactuca sativa assessed as inhibition of radical length at 0.1 uM to 0.1 mM relative to control; type: functional; set-up: scale not given: the % may be the effect or the level left; summary of the method: as §1
[6] = system: Lactuca sativa; test: Phytotoxicity against Lactuca sativa assessed as inhibition of shoot length at 0.1 uM to 0.1 mM relative to control; type: functional; set-up: scale not given: the % may be the effect or the level left; summary of the method: as §1
[7] = system: Lactuca sativa; test: Phytotoxicity against Lactuca sativa assessed as inhibition of seed germination at 1 to 10 nM relative to control; type: functional, organism-based
[8] = system: Lactuca sativa; test: Phytotoxicity against Lactuca sativa assessed as inhibition of shoot length at 1 to 10 nM relative to control; type: functional, organism-based

| SMILES | Activity [1] | Activity [2] | Activity [3] | Activity [4] | Activity [5] | Activity [6] | Activity [7] | Activity [8] |
| --- | --- | --- | --- | --- | --- | --- | --- | --- |
| COc1cc(/C=C/C(=O)OCCOC(C)=O)cc(OC)c1OC | 10% | >=80% | 60% | – | – | – | – | – |
| COc1cc(/C=C/C(=O)Oc2cccc(O)c2)cc(OC)c1O | 10% | >=80% | 60% | – | – | – | – | – |
| COc1cc(/C=C/C(=O)OCCO)cc(OC)c1O | 10% | – | 30% | – | – | – | – | – |
| COc1cccc(OC(=O)/C=C/c2cc(OC)c(OC)c(OC)c2)c1 | 10% | – | 60% | – | – | – | – | – |
| COc1cc(/C=C/C(=O)OCCO)cc(OC)c1OC | 10% | – | 30% | – | – | – | – | – |
| COc1cc(/C=C/C(=O)Oc2cccc(O)c2)cc(OC)c1OC | 10% | >=80% | 60% | – | – | – | – | – |
| O=C(/C=C/c1ccc(O)c(O)c1)OCCO | 10% | >=80% | 100% | Active | 100% | 100% | inactive | inactive |
